{"source": "ChEMBL document CHEMBL6092133", "about": "“Enhancing the therapeutic window for Spectinamide anti-tuberculosis Agents: Synthesis, Evaluation, and activation of phosphate prodrug 3408” (Bioorg Med Chem Lett, 2024)", "key": {"[1]": {"assay": "Toxicity in Sprague-Dawley rat assessed as maximum tolerated dose administered as iv bolus injection for 30 sec", "assay_type": "organism-based", "conditions": "in vivo", "outline": "(§1)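 Rats given single intravenous doses either as a bolus over 5 or 30 seconds or as a timed infusion (minutes, per line). The highest dose tolerated without acute toxicity was recorded as MTD in mg/kg.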"}, "[2]": {"assay": "Half life in male Sprague-Dawley rat at 10 mg/kg, iv administered as bolus injection and measured after 48 hrs by LC-MS/MS analysis", "assay_type": "ADME, organism-based", "conditions": "in vivo", "outline": "(§2)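 Rats dosed once by 10 mg/kg i.v. bolus with either the parent spectinamide or the phosphate prodrug at an equivalent molar amount. Plasma parent-drug concentration-time profiles gave AUC, Cmax, clearance, Vss and terminal half-life, reported as mean ± spread.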"}, "Bacterial 70S ribosome": {"target": "Bacterial 70S ribosome", "assay": "Inhibition of ribosome-mediated protein synthesis in Mycobacterium smegmatis", "assay_type": "subcellular, Mycolicibacterium smegmatis"}, "[3]": {"assay": "Toxicity in Sprague-Dawley rat assessed as maximum tolerated dose administered as iv bolus injection for 5 sec", "assay_type": "organism-based", "conditions": "in vivo", "outline": "as §1"}, "[4]": {"assay": "Toxicity in Sprague-Dawley rat assessed as maximum tolerated dose administered via iv infusion for 5 mins", "assay_type": "organism-based", "conditions": "in vivo", "outline": "as §1"}, "[5]": {"assay": "Cmax in male Sprague-Dawley rat at 10 mg/kg, iv administered as bolus injection and measured after 48 hrs by LC-MS/MS analysis", "assay_type": "ADME, organism-based", "conditions": "in vivo", "outline": "as §2"}, "[6]": {"assay": "Volume of distribution at steady state in male Sprague-Dawley rat at 10 mg/kg, iv administered as bolus injection and measured after 48 hrs by LC-MS/MS analysis", "assay_type": "ADME, organism-based", "conditions": "in vivo, read-out: Vdss", "outline": "as §2"}, "[7]": {"assay": "Toxicity in Sprague-Dawley rat assessed as maximum tolerated dose administered via iv infusion for 15 mins", "assay_type": "organism-based", "conditions": "in vivo", "outline": "as §1"}, "[8]": {"assay": "AUC in male Sprague-Dawley rat at 10 mg/kg, iv administered as bolus injection and measured after 48 hrs by LC-MS/MS analysis", "assay_type": "ADME, organism-based", "conditions": "in vivo", "outline": "as §2"}, "[9]": {"assay": "Clearance in male Sprague-Dawley rat at 10 mg/kg, iv administered as bolus injection and measured after 48 hrs by LC-MS/MS analysis", "assay_type": "ADME, organism-based", "conditions": "in vivo", "outline": "as §2"}, "[10]": {"assay": "Toxicity in Sprague-Dawley rat assessed as maximum tolerated dose administered via iv infusion for 30 mins", "assay_type": "organism-based", "conditions": "in vivo", "outline": "as §1"}, "[11]": {"assay": "(§3) Prodrug conversion in male Sprague-Dawley rat assessed as Cmax of 2-(5-chloropyridin-2-yl)-N-((2R,4R,4aS,5aR,6S,7S,8R,9S,9aR,10aS)-4a,7,9-trihydroxy-2-methyl-6,8-bis(methylamino)decahydro-2H-benzo[b]pyrano[2,3-e][1,4]dioxin-4-yl)acetamide at 10 mg/kg, iv administered as bolus injection and measured after 48 hrs by LC-MS/MS analysis", "assay_type": "ADME, organism-based", "conditions": "in vivo", "outline": "as §2"}, "[12]": {"assay": "Stability of compound in plasmaLyte A and milli-Q water mixture measured for >=6 hrs at room temperature by LC-MS/MS analysis", "assay_type": "physicochemical", "conditions": "buffer", "outline": "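Prodrug held in dosing vehicle alone at room temperature for at least 6 hours, with compound integrity monitored over time.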"}, "[13]": {"assay": "Prodrug conversion in rat plasma assessed as 2-(5-chloropyridin-2-yl)-N-((2R,4R,4aS,5aR,6S,7S,8R,9S,9aR,10aS)-4a,7,9-trihydroxy-2-methyl-6,8-bis(methylamino)decahydro-2H-benzo[b]pyrano[2,3-e][1,4]dioxin-4-yl)acetamide formation by measuring half-life at 0.1 to 1 microg/ml", "assay_type": "ADME, cell-free", "conditions": "dose 0.1-1 µg/ml", "outline": "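Prodrug incubated in vitro in fresh rat plasma. Appearance of the parent drug was followed over time to give a conversion half-life.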"}, "[14]": {"assay": "as §3, with “volume of distribution at steady state” for “Cmax”", "assay_type": "ADME, organism-based", "conditions": "in vivo", "outline": "as §2"}, "[15]": {"assay": "as §3, with “AUC” for “Cmax”", "assay_type": "ADME, organism-based", "conditions": "in vivo", "outline": "as §2"}, "[16]": {"system": "Mycobacterium tuberculosis", "assay": "Antibacterial activity against Mycobacterium tuberculosis H37Rv by whole cell MIC assay", "assay_type": "functional, organism-based"}, "[17]": {"assay": "as §3, with “clearance” for “Cmax”", "assay_type": "ADME, organism-based", "conditions": "in vivo", "outline": "as §2"}, "[18]": {"assay": "as §3, with “half-life” for “Cmax”", "assay_type": "ADME, organism-based", "conditions": "in vivo", "outline": "as §2"}}, "note": "Calls of active or inactive are those of the source. The calls are words filed in the database; no cut-off is given here.", "data": [{"smiles": "CN[C@@H]1[C@H](O)[C@H](NC)[C@H]2O[C@]3(O)[C@H](O[C@@H]2[C@H]1O)O[C@H](C)C[C@H]3NC(=O)Cc1ccc(O)cn1", "values": [{"measurement": "MTD at 0.5 min", "setting": "[1]", "result": 200, "unit": "mg/kg"}, {"measurement": "half-life", "setting": "[2]", "result": 23.5, "unit": "min"}, {"measurement": "IC50", "setting": "Bacterial 70S ribosome", "result": 1.79, "unit": "µM"}, {"measurement": "MTD at 5 s", "setting": "[3]", "result": 200, "unit": "mg/kg"}, {"measurement": "MTD at 5 min", "setting": "[4]", "result": 350, "unit": "mg/kg"}, {"measurement": "Cmax", "setting": "[5]", "result": 47000, "unit": "ng/mL"}, {"measurement": "Vd", "setting": "[6]", "result": 0.494, "unit": "L/kg"}, {"measurement": "MTD at 0.25 h", "setting": "[7]", "result": "> 500", "unit": "mg/kg"}, {"measurement": "AUC at 48 h", "setting": "[8]", "result": 22000, "unit": "ng·h/mL"}, {"measurement": "clearance", "setting": "[9]", "result": 7.72, "unit": "mL/min/kg"}]}, {"smiles": "CN[C@@H]1[C@H](O)[C@H](NC)[C@H]2O[C@]3(O)[C@H](O[C@@H]2[C@H]1O)O[C@H](C)C[C@H]3NC(=O)Cc1ccc(Cl)cn1", "values": [{"measurement": "MTD at 0.5 min", "setting": "[1]", "result": 100, "unit": "mg/kg"}, {"measurement": "MTD at 5 s", "setting": "[3]", "result": 75, "unit": "mg/kg"}, {"measurement": "MTD at 5 min", "setting": "[4]", "result": 100, "unit": "mg/kg"}, {"measurement": "MTD at 0.25 h", "setting": "[7]", "result": 150, "unit": "mg/kg"}, {"measurement": "MTD at 0.5 h", "setting": "[10]", "result": 300, "unit": "mg/kg"}]}, {"smiles": "CN[C@@H]1[C@H](O)[C@H](NC)[C@H]2O[C@@]3(O)C(=O)C[C@@H](C)O[C@H]3O[C@@H]2[C@H]1O", "note": "[SPECTINOMYCIN]", "values": [{"measurement": "IC50", "setting": "Bacterial 70S ribosome", "result": 1.08, "unit": "µM"}]}, {"smiles": "CN[C@@H]1[C@H](O)[C@H](NC)[C@H]2O[C@]3(O)[C@H](O[C@@H]2[C@H]1O)O[C@H](C)C[C@H]3NC(=O)Cc1ccc(OP(=O)(O)O)cn1", "values": [{"measurement": "Cmax", "setting": "[11]", "result": 38900, "unit": "ng/mL"}, {"measurement": "Stability", "setting": "[12]", "result": "Stable"}, {"measurement": "t1/2", "setting": "[13]", "result": 19, "unit": "min"}, {"measurement": "Vdss", "setting": "[14]", "result": 0.322, "unit": "L/kg"}, {"measurement": "AUC", "setting": "[15]", "result": 18500, "unit": "ng·h/mL"}, {"measurement": "IC50", "setting": "Bacterial 70S ribosome", "result": 12.2, "unit": "µM"}, {"measurement": "Activity", "setting": "[16]", "result": "inactive"}, {"measurement": "MTD at 5 s", "setting": "[3]", "result": "> 500", "unit": "mg/kg"}, {"measurement": "CL", "setting": "[17]", "result": 9.1, "unit": "mL/min/kg"}, {"measurement": "t1/2", "setting": "[18]", "result": 23.4, "unit": "min"}]}]}
